From PubChem
The full list was thinned out, with hits kept by preference.
T cruzi growth-1: T. cruzi intracellular proliferation inhibitors, primary screen, cell-based, beta-gal Tulahuen parasites, NIH3T3 host, luminescence | T. cruzi beta-gal in NIH3T3, GalScreen luminescence, 90 h | inhibition, % at 8.34 µM | hit rate 5.9% among 77,000 | AID 624255, 2012;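 active means mean inhibition above about 93%, with at least 55% of replicates each passing it, limit read from the data, passing the limit was not always enough; inconclusive means only one of those two conditions holds; inactive means neither condition holds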
IDH1 mut inh: inhibitors of IDH1 R132H reductase, primary screen, biochemical, plate reader, single point; Isocitrate dehydrogenase [NADP] cytoplasmic (Homo sapiens), O75874; diaphorase/resazurin fluorescence, 60 min; inhibition, % at 10 µM; hit rate 0.18% among 70,000; in the data active means inhibition above about 34%; inconclusive means no clear call, values can overlap the other calls; inactive means below about 11%
Target sequence (O75874 whole entry R132H): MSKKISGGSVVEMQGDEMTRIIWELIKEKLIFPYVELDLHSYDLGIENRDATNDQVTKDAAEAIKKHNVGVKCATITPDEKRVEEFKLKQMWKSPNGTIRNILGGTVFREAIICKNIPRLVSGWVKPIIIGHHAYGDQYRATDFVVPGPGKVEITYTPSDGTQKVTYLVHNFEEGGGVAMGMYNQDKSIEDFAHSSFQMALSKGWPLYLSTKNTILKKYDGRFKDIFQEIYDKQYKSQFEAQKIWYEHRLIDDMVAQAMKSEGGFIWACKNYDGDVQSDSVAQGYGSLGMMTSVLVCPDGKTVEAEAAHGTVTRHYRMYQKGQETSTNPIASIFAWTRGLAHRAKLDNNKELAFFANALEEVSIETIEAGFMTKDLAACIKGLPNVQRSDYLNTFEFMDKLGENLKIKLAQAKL
KDM4C inh: inhibitors of GASC-1 (KDM4C) histone demethylase, primary screen, biochemical, single concentration HTS | Lysine-specific demethylase 4C (Homo sapiens), Q9H3R0 | GST-KDM4C 2-372, H3K9me3 peptide, LANCE TR-FRET | inhibition, % at 12.5 µM | hit rate 0.15% among 96,000 | AID 720574, 2013;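 active means mean replicate inhibition above about 25%, with at least 55% of replicates also reaching it, limit read from the data, passing the limit was not always enough; inconclusive means only one of those two conditions met; inactive means neither condition met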
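Compound: one test concentration per compound; Material: GST-GASC-1 enzyme fragment 2-372; Amount: GASC-1 enzyme at 10 nM final in reaction; Also added: H3K9me3 peptide substrate, Fe(II), 2-oxoglutarate; Technique: LANCE TR-FRET; Times: 30 min demethylation and 1 h detection at room temperature.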
T cruzi growth-2: T. cruzi intracellular proliferation inhibitors, confirmation, cell-based, NIH3T3 host, beta-gal parasite, luminescence, cherry-pick; shares compounds with T cruzi growth-1; hit rate 72% among 5,600; T. cruzi beta-gal in NIH3T3, GalScreen luminescence, 90 h; inhibition, % at 8.35 µM;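 active means mean replicate inhibition above about 95% and at least 55% of replicates individually reaching it, limit read from the data; inconclusive means only one of the two criteria is met; inactive means neither criterion is met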
T cruzi growth-3: inhibitors of intracellular T. cruzi replication, confirmation, NIH3T3 host cells, beta-gal parasites, cherry-pick, set 2. shares compounds with T cruzi growth-1. T. cruzi beta-gal in NIH3T3, GalScreen luminescence, 90 h. inhibition, % at 2.09 µM. hit rate 21% among 5,600. AID 651740, 2012;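 active means mean inhibition above about 95%, with at least 55% of replicates also reaching it, limit read from the data; inconclusive means meets just one of the two conditions; inactive means meets neither condition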
3T3 cytotox: cytotoxicity in mouse NIH/3T3 fibroblasts, confirmation, cytotoxicity control for T. cruzi proliferation inhibitor project, cell-based, cherry-pick, single point | cytotoxicity (signal decrease), % at 8.35 µM | NIH/3T3 viability, CellTiter-Glo ATP luminescence, 90 h | hit rate 14% among 5,600 | shares compounds with T cruzi growth-1;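 active means mean signal decrease across replicates above about 35% based on untreated-well scatter, with enough replicates individually passing, limit read from the data; inconclusive means no rule stated though some were filed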
3T3 cytotox 2: NIH/3T3 fibroblast cytotoxicity, confirmation, cytotoxicity control, cell-based, cherry-pick, single point, set 2; shares compounds with T cruzi growth-1; inhibition, % at 24.9 µM; NIH/3T3 viability, CellTiter-Glo ATP luminescence, 90 h; hit rate 56% among 5,600; AID 651744, 2012;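 active means mean loss of cell viability signal at or above a set limit, and enough replicates individually reaching it; inconclusive means meets only the mean limit or only the replicate share; inactive means meets neither condition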
Hits are given with their value; 0 = inactive; ? = inconclusive; - = not tested or not shown.

SMILES	T cruzi growth-1	IDH1 mut inh	KDM4C inh	T cruzi growth-2	T cruzi growth-3	3T3 cytotox	3T3 cytotox 2
C[C@@H]1CN([C@H](C)CO)S(=O)(=O)c2ccc(C#CCC3CCCC3)cc2O[C@@H]1CN(C)C(=O)CN(C)C	0	0	0	-	-	-	-
C[C@@H]1CCCCO[C@@H](CN(C)C(=O)Nc2ccccc2)[C@H](C)CN([C@H](C)CO)C(=O)c2cc(NS(=O)(=O)c3ccc(Cl)cc3)ccc2O1	0	-	0	-	-	-	-
N#C[C@@H]1[C@@H](c2ccc(-c3ccccc3)cc2)[C@H](CO)N1C(=O)Cc1ccccc1	0	-	0	-	-	-	-
O=C(Cn1ccc([N+](=O)[O-])n1)NCc1ccccn1	-	0	-	-	-	-	-
CC(C)c1ccc(NC(=O)CSCc2csc3ccccc23)cc1	-	0	-	-	-	-	-
CC(C)NC(=O)N1[C@H](C#N)[C@H](c2ccc(C#CC3CCCC3)cc2)[C@@H]1CO	-	-	0	-	-	-	-
CCC(=O)N1CCCCN2[C@H](C1)[C@H](c1ccc(C#Cc3ccccc3F)cc1)[C@@H]2CO	?	-	0	0	0	40	95
OC[C@@H]1[C@H](c2ccc(-c3cccnc3)cc2)[C@H]2CN(Cc3ccccn3)CCCCN12	109	-	0	97	0	0	0
O=C(CSc1nc2ccccc2c(=O)n1-c1ccc(Cl)cc1)Nc1ccc(Cl)cc1Cl	-	0	-	-	-	-	-
C[C@@H]1CN([C@@H](C)CO)S(=O)(=O)c2ccc(-c3ccc(C#N)cc3)cc2O[C@H]1CN(C)C(=O)Nc1cc(F)ccc1F	0	-	0	-	-	-	-
CC(=O)N(C)C[C@@H]1Oc2cc(C#Cc3ccccc3F)ccc2S(=O)(=O)N([C@H](C)CO)C[C@@H]1C	0	0	0	-	-	-	-
Cc1ccc(OCC(=O)Nc2cc3nn(-c4ccc(C)cc4)nc3cc2C)cc1	-	0	-	-	-	-	-
C[C@@H]1CCCCO[C@H](CN(C)Cc2ccc(C(=O)O)cc2)[C@H](C)CN([C@H](C)CO)C(=O)c2cc(NS(=O)(=O)c3cccs3)ccc2O1	0	0	0	-	-	-	-
CCCC(=O)Nc1ccc2c(c1)C(=O)N(C)C[C@H](OC)[C@@H](C)CN(Cc1nccs1)[C@@H](C)CO2	0	0	0	-	-	-	-
COc1ccc(C(Nc2ccccn2)c2cc(Cl)c3cccnc3c2O)cc1[N+](=O)[O-] (stereo unspecified)	-	0	-	-	-	-	-
COc1ccc(S(=O)(=O)Nc2cccc3c2O[C@H](CN(C)Cc2ccc(C(=O)O)cc2)[C@@H](C)CN([C@@H](C)CO)C3=O)cc1	0	0	0	-	-	-	-
C[C@H]1CN([C@@H](C)CO)C(=O)c2cccc(NC(=O)c3ccc(-c4nccs4)cc3)c2O[C@H]1CN(C)Cc1ccc(C(F)(F)F)cc1	0	-	0	-	-	-	-
C[C@H](CO)N1C[C@H](C)[C@@H](CN(C)Cc2ccc(C(F)(F)F)cc2)Oc2ccc(NC(=O)C3CC3)cc2CC1=O	102.5	0	0	105.2	99.4	0	0
COc1ccccc1-c1ccc2c(c1)O[C@H](CN(C)S(=O)(=O)c1ccc(F)cc1)[C@H](C)CN([C@H](C)CO)S2(=O)=O	102.4	0	0	103.2	0	0	43.2
C[C@H]1CN([C@@H](C)CO)S(=O)(=O)c2ccc(-c3ccncc3)cc2O[C@@H]1CN(C)C(=O)c1cccc(F)c1	114	0	0	0	0	0	?
Cc1noc(C)c1S(=O)(=O)Nc1ccc2c(c1)CC(=O)N([C@H](C)CO)C[C@H](C)[C@@H](CN(C)Cc1ccc(Cl)c(Cl)c1)O2	100.0	0	0	106.0	0	0	104.4
C[C@@H]1CN([C@@H](C)CO)C(=O)c2cc(NS(=O)(=O)c3ccccc3)ccc2O[C@@H](C)CCCCO[C@H]1CN(C)Cc1ccccc1	-	0	0	-	-	-	-
COc1ccc(S(=O)(=O)Nc2cccc3c2O[C@@H](CN(C)Cc2ccc(C(=O)O)cc2)[C@H](C)CN([C@@H](C)CO)C3=O)cc1	105	0	0	0	0	0	0
COc1ccc(C#Cc2ccc([C@@H]3[C@@H](CO)N4CCCCN(C(=O)Nc5ccccc5)C[C@H]34)cc2)cc1	0	-	0	-	-	-	-
C[C@@H]1CN([C@@H](C)CO)C(=O)c2cccc(NC(=O)Nc3ccc(C(F)(F)F)cc3)c2O[C@H]1CN(C)Cc1ccc2c(c1)OCO2	?	-	-	105.3	117.3	0	54.9
SMILES	T cruzi growth-1	IDH1 mut inh	KDM4C inh	T cruzi growth-2	T cruzi growth-3	3T3 cytotox	3T3 cytotox 2
C[C@@H]1CN([C@@H](C)CO)C(=O)c2cc(NC(=O)Nc3cccc4ccccc34)ccc2O[C@@H](C)CCCCO[C@@H]1CN(C)C(=O)C1CCCCC1	0	-	0	-	-	-	-
C[C@H]1CCCCO[C@@H](CN(C)Cc2ccc(C(F)(F)F)cc2)[C@@H](C)CN([C@@H](C)CO)C(=O)c2cc(NC(=O)Nc3ccc(F)cc3)ccc2O1	0	-	0	-	-	-	-
O=C(C[C@@H]1CC[C@@H]2[C@H](COC[C@@H](O)CN2C(=O)Nc2ccc(Cl)cc2)O1)NCCc1ccncc1	119	-	0	0	0	0	0
CCC(=O)N1CC[C@@H]2[C@H]1c1cc(-c3ccccc3)ccc1N[C@@H]2CO	0	-	0	-	-	-	-
C[C@@H]1CN([C@H](C)CO)C(=O)c2cc(NC(=O)Nc3ccc(F)cc3)ccc2O[C@@H](C)CCCCO[C@@H]1CN(C)S(=O)(=O)c1ccc(F)cc1	0	-	0	-	-	-	-
COc1ccc(NC(=O)C23CC4CC(C2)CC(C(=O)Nc2ccc(OC)c(OC)c2)(C4)C3)cc1OC	-	0	-	-	-	-	-
C[C@H]1CN([C@@H](C)CO)C(=O)Cc2cc(NC(=O)CCCCCC(=O)Nc3ccccc3N)ccc2O[C@H]1CN(C)Cc1ccc2c(c1)OCO2	?	0	0	0	0	0	0
Cc1ccccc1CN1C(=O)C(O)(CC(=O)c2ccncc2)c2cc(Cl)ccc21 (stereo unspecified)	-	0	-	-	-	-	-
C[C@@H]1CN([C@@H](C)CO)C(=O)c2cccc(NC(=O)Nc3ccc(C(F)(F)F)cc3)c2O[C@@H]1CN(C)Cc1ccc(-c2ccccc2)cc1	?	-	0	0	114	92	104
O=[N+]([O-])c1cccc(-c2nn(-c3ccccc3)cc2CNCc2ccccc2)c1	-	0	-	-	-	-	-
C[C@@H]1CCCCO[C@@H](CN(C)Cc2ccc(C(F)(F)F)cc2)[C@H](C)CN([C@H](C)CO)C(=O)c2cc(NC(=O)Nc3ccc(C(F)(F)F)cc3)ccc2O1	0	0	0	-	-	-	-
CN(C)c1ccc2c(c1)[C@H]1C[C@H](CC(=O)N3CCc4ccccc4C3)O[C@@H](CO)[C@H]1O2	0	0	0	-	-	-	-
C[C@@H]1CN([C@H](C)CO)C(=O)c2cc(NC(=O)Nc3ccc(C(F)(F)F)cc3)ccc2O[C@H]1CN(C)S(=O)(=O)c1cccs1	0	-	0	-	-	-	-
